From ChEMBL document CHEMBL1777677, “Synthesis of chromone carboxamide derivatives with antioxidative and calpain inhibitory properties” (Eur J Med Chem, 2011)

Assays:
[1] = Inhibition of human erythrocyte calpain using Suc-Leu-Tyr-AMC substrate after 30 mins by spectrofluorimetry
In short: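 Human erythrocyte calpain I, 34 nM stock added to start, with Suc-Leu-Tyr-AMC, NaCl and CaCl2 in 50 mM Tris–HCl pH 7.5, 1 mM DTT; DMSO ≤1% final. After 30 min at rt, AMC fluorescence read (ex 380/em 460 nm) against calpain-free blank. IC50 from percent inhibition across concentrations; means ± SD, three independent experiments.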

[2] = tested on: Liver; assay: Antioxidant activity in rat liver homogenates assessed as inhibition of iron-ascorbic acid mix-induced lipid peroxidation after 30 mins by TBARS assay; type: functional, tissue-based; conditions: 0.5 h
In short: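 Rat liver homogenate (11 mg protein/ml, Bradford vs BSA) incubated with 10 µM […], 0.4 mM ascorbic acid and graded compound concentrations in 50 mM Tris–HCl pH 7.5, 37 °C for 30 min. Stopped with TBA–TCA reagent containing HCl and BHT, heated 95 °C 30 min, centrifuged, supernatant A535 read. IC50 from three independent experiments, means ± SD.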

[3] = tested on: Radical scavenging activity; assay: Antioxidant activity assessed as DPPH free radical scavenging activity after 30 mins; type: functional
In short: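 Test samples in ethanol mixed with 100 µM ethanolic DPPH, incubated 37 °C for 30 min; absorbance read at 515 nm. Percent inhibition taken against ethanol-treated controls; IC50 is the concentration scavenging 50% of DPPH radicals. Means ± SD of three independent experiments.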

SMILES | IC50 [1] [nM] | IC50 [2] [nM] | IC50 [3] [nM]
COc1cc2oc(C(=O)N[C@@H](Cc3ccccc3)C(=O)C(N)=O)c(C)c(=O)c2cc1OC | 90 | – | –
COc1cc2oc(C(=O)N[C@@H](Cc3ccccc3)C(=O)C(=O)NCc3ccccc3)c(C)c(=O)c2cc1O | 110 | – | –
Cc1c(C(=O)N[C@@H](Cc2ccccc2)C(=O)C(=O)NCc2ccccc2)oc2cc(O)c(O)cc2c1=O | 280 | 48700 | 26500
COc1ccc(CCNC(=O)C(=O)[C@H](Cc2ccccc2)NC(=O)c2oc3cc(OC)c(O)cc3c(=O)c2C)cc1 | 100 | – | –
Cc1c(C(=O)N[C@@H](Cc2ccccc2)C(=O)C(N)=O)oc2ccccc2c1=O | 70 | > 100000 | > 100000
Cc1c(C(=O)N[C@@H](Cc2ccccc2)C(=O)C(=O)NCc2ccccc2)oc2cc(O)ccc2c1=O | 130 | – | –
COc1ccc(CCNC(=O)C(=O)[C@H](Cc2ccccc2)NC(=O)c2oc3cc(O)ccc3c(=O)c2C)cc1 | 90 | – | –
COc1ccc(CCNC(=O)C(=O)[C@H](Cc2ccccc2)NC(=O)c2oc3cc(O)c(O)cc3c(=O)c2C)cc1 | 1290 | 52500 | 41400
COc1ccc(CCNC(=O)C(=O)[C@H](Cc2ccccc2)NC(=O)c2oc3cc(OC)ccc3c(=O)c2C)cc1 | 230 | – | –

Further lines, results first:

IC50 [1] [nM] | IC50 [2] [nM] | IC50 [3] [nM] | SMILES
270 | – | – | COc1ccc(CCNC(=O)C(=O)[C@H](Cc2ccccc2)NC(=O)c2oc3cc(OC)c(OC)cc3c(=O)c2C)cc1
120 | – | – | COc1ccc2c(=O)c(C)c(C(=O)N[C@@H](Cc3ccccc3)C(=O)C(N)=O)oc2c1
430 | – | – | COc1ccc2c(=O)c(C)c(C(=O)N[C@@H](Cc3ccccc3)C(=O)C(=O)NCc3ccccc3)oc2c1
190 | – | – | COc1cc2oc(C(=O)N[C@@H](Cc3ccccc3)C(=O)C(=O)NCc3ccccc3)c(C)c(=O)c2cc1OC
– | > 100000 | 30800 | O=C1O[C@H]([C@@H](O)CO)C(O)=C1O [ASCORBIC ACID]
